This assay addresses Sodium channel protein type 5 subunit alpha (Homo sapiens, UniProt Q14524). Description: Blockade of Na+ current in frog oocytes expressing human cardiac sodium channel (HH1). An outline of the steps:
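HH1 transcripts injected into Xenopus laevis oocytes, incubated at room temperature 24–72 h. Two-microelectrode voltage clamp (3 M KCl electrodes), bath NaCl 140, KCl 2, CaCl2 1.8, MgCl2 1, HEPES 5 mM, pH 7.5, 21–23 °C. Holding −100 mV; peak current at the I–V maximum measured before and after test agent; IC50 in μM.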

Chain of Sodium channel protein type 5 subunit alpha (Q14524 whole entry): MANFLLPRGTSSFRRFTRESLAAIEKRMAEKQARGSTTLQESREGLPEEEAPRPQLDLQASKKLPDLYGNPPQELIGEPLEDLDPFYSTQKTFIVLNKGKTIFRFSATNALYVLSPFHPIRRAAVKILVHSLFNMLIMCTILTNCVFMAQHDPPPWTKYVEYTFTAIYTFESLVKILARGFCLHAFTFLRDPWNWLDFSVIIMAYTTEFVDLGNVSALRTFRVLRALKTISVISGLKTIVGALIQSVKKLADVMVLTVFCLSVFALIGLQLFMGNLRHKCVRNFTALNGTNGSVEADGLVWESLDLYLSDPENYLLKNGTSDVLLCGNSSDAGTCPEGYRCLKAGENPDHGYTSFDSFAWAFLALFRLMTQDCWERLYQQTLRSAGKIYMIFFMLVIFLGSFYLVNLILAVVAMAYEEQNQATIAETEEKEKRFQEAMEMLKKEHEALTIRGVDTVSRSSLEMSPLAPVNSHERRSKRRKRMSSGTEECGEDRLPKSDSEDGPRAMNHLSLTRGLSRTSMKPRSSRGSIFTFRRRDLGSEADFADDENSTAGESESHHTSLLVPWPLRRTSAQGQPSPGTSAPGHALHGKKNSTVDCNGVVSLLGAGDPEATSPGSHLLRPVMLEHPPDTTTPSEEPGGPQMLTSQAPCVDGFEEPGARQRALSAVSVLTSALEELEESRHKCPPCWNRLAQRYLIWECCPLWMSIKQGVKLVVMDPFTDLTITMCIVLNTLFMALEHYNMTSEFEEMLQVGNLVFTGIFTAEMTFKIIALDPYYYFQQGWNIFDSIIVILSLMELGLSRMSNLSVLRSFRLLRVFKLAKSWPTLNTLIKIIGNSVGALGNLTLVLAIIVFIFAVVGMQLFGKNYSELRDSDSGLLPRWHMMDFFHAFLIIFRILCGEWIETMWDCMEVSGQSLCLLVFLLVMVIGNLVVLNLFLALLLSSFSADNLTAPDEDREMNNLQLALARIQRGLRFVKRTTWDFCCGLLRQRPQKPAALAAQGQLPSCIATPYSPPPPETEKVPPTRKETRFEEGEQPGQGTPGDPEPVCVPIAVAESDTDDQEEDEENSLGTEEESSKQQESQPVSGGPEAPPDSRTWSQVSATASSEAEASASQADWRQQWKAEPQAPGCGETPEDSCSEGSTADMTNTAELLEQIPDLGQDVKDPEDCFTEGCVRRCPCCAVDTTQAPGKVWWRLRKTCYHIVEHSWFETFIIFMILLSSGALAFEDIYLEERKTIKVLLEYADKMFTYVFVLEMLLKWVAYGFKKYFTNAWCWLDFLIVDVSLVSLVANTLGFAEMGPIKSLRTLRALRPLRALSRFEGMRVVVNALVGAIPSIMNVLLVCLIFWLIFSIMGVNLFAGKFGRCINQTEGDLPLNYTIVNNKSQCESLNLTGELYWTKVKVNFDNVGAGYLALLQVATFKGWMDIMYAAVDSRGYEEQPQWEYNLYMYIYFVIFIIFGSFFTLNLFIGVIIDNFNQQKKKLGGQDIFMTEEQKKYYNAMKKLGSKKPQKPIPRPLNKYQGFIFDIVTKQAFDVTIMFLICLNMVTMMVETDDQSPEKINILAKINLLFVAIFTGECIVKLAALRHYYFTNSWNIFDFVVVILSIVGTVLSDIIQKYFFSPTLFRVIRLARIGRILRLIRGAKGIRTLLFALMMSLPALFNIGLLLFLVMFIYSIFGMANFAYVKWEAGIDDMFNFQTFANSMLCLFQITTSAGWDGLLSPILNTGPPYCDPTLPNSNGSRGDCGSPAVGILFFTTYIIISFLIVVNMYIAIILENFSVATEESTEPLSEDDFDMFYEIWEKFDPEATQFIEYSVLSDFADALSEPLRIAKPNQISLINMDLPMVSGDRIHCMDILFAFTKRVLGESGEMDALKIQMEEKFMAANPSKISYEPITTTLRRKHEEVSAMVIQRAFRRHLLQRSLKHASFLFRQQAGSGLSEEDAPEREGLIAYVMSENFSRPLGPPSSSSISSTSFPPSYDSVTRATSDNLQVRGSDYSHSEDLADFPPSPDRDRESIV

For the compound `CSc1ccc([C@H]2N=C(OCc3ccc(NS(C)(=O)=O)cc3)N(C)Cc3ccccc32)cc1`, the IC50 is above 30 µM.

For orientation: IC50 means the midpoint of a concentration-inhibition curve. Read a low IC50 as greater potency.

(Values after BindingDB's records for doi:10.1021/jm00014a008 (Sterling Winthrop Research, 1995).)
